Source: ChEMBL document CHEMBL4145448, “Broad activity of diphenyleneiodonium analogues against Mycobacterium tuberculosis, malaria parasites and bacterial pathogens” (Eur J Med Chem, 2018)

Tests used:
Pseudomonas aeruginosa [1] = assay: Antibacterial activity against Pseudomonas aeruginosa QLD PSA 1 after 18 hrs by broth microdilution method; format: functional; conditions: QLD PSA 1, 18 h
In short: (§1)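 Broth microdilution per CLSI in cation-adjusted Mueller-Hinton broth. 100 µL inoculum (~10^6 cfu/mL in CaMHB) mixed with 100 µL CaMHB containing compound, 0 to 128 µM. Incubated 18 h at 37 °C. MIC taken as the lowest concentration with no visible growth. Polymyxin B served as positive control. Isolates were stored at -80 °C in tryptone soy broth with 20% glycerol.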

Pseudomonas aeruginosa [2] = assay: Antibacterial activity against Pseudomonas aeruginosa isolate 18878B klon 1 after 18 hrs by broth microdilution method; format: functional; conditions: isolate 18878B klon 1, 18 h; in short: as §1
Pseudomonas aeruginosa [3] = assay: Antibacterial activity against Pseudomonas aeruginosa isolate M146201 after 18 hrs by broth microdilution method; format: functional; conditions: isolate M146201, 18 h; in short: as §1
Acinetobacter baumannii [4] = assay: Antibacterial activity against Acinetobacter baumannii ATCC 19606 after 18 hrs by broth microdilution method; format: functional; conditions: ATCC 19606 = CIP 70.34 = JCM 6841, 18 h; in short: as §1
Acinetobacter baumannii [5] = assay: Antibacterial activity against Acinetobacter baumannii isolate 246-01-C after 18 hrs by broth microdilution method; format: functional; in short: as §1
Acinetobacter baumannii [6] = assay: Antibacterial activity against Acinetobacter baumannii ATCC 17978 after 18 hrs by broth microdilution method; format: functional; conditions: ATCC 17978, 18 h; in short: as §1
Acinetobacter baumannii [7] = assay: Antibacterial activity against Acinetobacter baumannii ATCC 19606 col10 after 18 hrs by broth microdilution method; format: functional; conditions: ATCC 19606 = CIP 70.34 = JCM 6841 col10, 18 h; in short: as §1
Acinetobacter baumannii [8] = assay: Antibacterial activity against Acinetobacter baumannii isolate 07AC-336 after 18 hrs by broth microdilution method; format: functional; conditions: isolate 07AC-336, 18 h; in short: as §1
Acinetobacter baumannii [9] = assay: Antibacterial activity against Acinetobacter baumannii ATCC 17978 col10 after 18 hrs by broth microdilution method; format: functional; conditions: ATCC 17978 col10, 18 h; in short: as §1
Klebsiella pneumoniae [10] = assay: Antibacterial activity against Klebsiella pneumoniae isolate M320445 after 18 hrs by broth microdilution method; format: functional; conditions: isolate M320445, 18 h; in short: as §1
Klebsiella pneumoniae [11] = assay: Antibacterial activity against Klebsiella pneumoniae isolate 1 after 18 hrs by broth microdilution method; format: functional; conditions: isolate 1, 18 h; in short: as §1
Enterococcus faecium = assay: Antibacterial activity against vancomycin-resistant Enterococcus faecium ATCC 700221 after 18 hrs by broth microdilution method; format: functional; conditions: ATCC 700221, 18 h; in short: as §1
Klebsiella pneumoniae [12] = assay: Antibacterial activity against Klebsiella pneumoniae isolate 248-33-D after 18 hrs by broth microdilution method; format: functional; in short: as §1
Escherichia coli = assay: Antibacterial activity against Escherichia coli N4149 after 18 hrs by broth microdilution method; format: functional; conditions: N4149, 18 h; in short: as §1
Staphylococcus aureus [13] = assay: Antibacterial activity against methicillin-resistant Staphylococcus aureus ATCC 43300 after 18 hrs by broth microdilution method; format: functional; conditions: ATCC 43300, 18 h; in short: as §1
Staphylococcus aureus [14] = assay: Antibacterial activity against vancomycin-intermediate Staphylococcus aureus ATCC 700698 after 18 hrs by broth microdilution method; format: functional; conditions: ATCC 700698, 18 h; in short: as §1
Staphylococcus aureus [15] = assay: Antibacterial activity against vancomycin-resistant Staphylococcus aureus ATCC 700699 after 18 hrs by broth microdilution method; format: functional; conditions: ATCC 700699, 18 h; in short: as §1
[16] = Selectivity index, ratio of CC50 for human HepG2 cells in presence of 1% FBS to MIC for Pseudomonas aeruginosa ATCC 27853; format: toxicity; conditions: read-out: Selectivity Index
In short: (§2)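 Selectivity index is CC50 (1% FBS) divided by MIC. […] They then got compound at 300 to 0.14 µM (3-fold steps) for 24 h at 37 °C, 5% CO2. Resazurin (10 µM, 2 h) was read at ex/em 560/590 in duplicate wells. For MIC, CLSI broth microdilution was run in CaMHB with ~10^6 cfu/mL inoculum and 0–128 µM compound.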

[17] = Selectivity index, ratio of CC50 for human HepG2 cells in presence of 1% FBS to MIC for Pseudomonas aeruginosa QLD PSA 1; format: toxicity; conditions: read-out: Selectivity Index; in short: as §2
[18] = Selectivity index, ratio of CC50 for human HepG2 cells in presence of 1% FBS to MIC for Acinetobacter baumannii ATCC 19606; format: toxicity; conditions: read-out: Selectivity Index
[19] = Selectivity index, ratio of CC50 for human HepG2 cells in presence of 1% FBS to MIC for Acinetobacter baumannii ATCC 17978; format: toxicity; conditions: read-out: Selectivity Index
[20] = Selectivity index, ratio of CC50 for human HepG2 cells in presence of 1% FBS to MIC for Acinetobacter baumannii ATCC 19606 col10; format: toxicity; conditions: read-out: Selectivity Index
[21] = Selectivity index, ratio of CC50 for human HepG2 cells in presence of 1% FBS to MIC for Acinetobacter baumannii isolate 07AC-336; format: toxicity; conditions: read-out: Selectivity Index
[22] = Selectivity index, ratio of CC50 for human HepG2 cells in presence of 1% FBS to MIC for Acinetobacter baumannii ATCC 17978 col10; format: toxicity; conditions: read-out: Selectivity Index
[23] = Selectivity index, ratio of CC50 for human HepG2 cells in presence of 1% FBS to MIC for Klebsiella pneumoniae ATCC 13883; format: toxicity; conditions: read-out: Selectivity Index
[24] = Selectivity index, ratio of CC50 for human HepG2 cells in presence of 1% FBS to MIC for Klebsiella pneumoniae isolate M320445; format: toxicity; conditions: read-out: Selectivity Index
[25] = Selectivity index, ratio of CC50 for human HepG2 cells in presence of 1% FBS to MIC for Klebsiella pneumoniae isolate 1; format: toxicity; conditions: read-out: Selectivity Index
[26] = Selectivity index, ratio of CC50 for human HepG2 cells in presence of 1% FBS to MIC for Klebsiella pneumoniae isolate 224-11-C; format: toxicity; conditions: read-out: Selectivity Index
[27] = Selectivity index, ratio of CC50 for human HepG2 cells in presence of 1% FBS to MIC for Escherichia coli N2381; format: toxicity; conditions: read-out: Selectivity Index
[28] = Selectivity index, ratio of CC50 for human HepG2 cells in presence of 1% FBS to MIC for Escherichia coli N11281; format: toxicity; conditions: read-out: Selectivity Index
[29] = Selectivity index, ratio of CC50 for human HepG2 cells in presence of 1% FBS to MIC for vancomycin-resistant Enterococcus faecium ATCC 700221; format: toxicity; conditions: read-out: Selectivity Index; in short: as §2
[30] = Selectivity index, ratio of CC50 for human HepG2 cells in presence of 1% FBS to MIC for vancomycin-intermediate Staphylococcus aureus ATCC 700698; format: toxicity; conditions: read-out: Selectivity Index; in short: as §2
[31] = Selectivity index, ratio of CC50 for human HepG2 cells in presence of 1% FBS to MIC for vancomycin-resistant Staphylococcus aureus ATCC 700699; format: toxicity; conditions: read-out: Selectivity Index; in short: as §2
[32] = tested on: Mycobacterium tuberculosis; assay: Antimycobacterial activity against Mycobacterium tuberculosis H37Rv ATCC 25618 after 7 days by resazurin dye based assay; format: functional; conditions: H37Rv ATCC 25618, 168 h
In short: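 H37Rv grown at 37 °C in 7H9 with 10% ADC, 0.5% glycerol and 0.02% tyloxapol. Compounds serially diluted in water, 0 to 10 µM, in triplicate. Culture adjusted to OD600 0.001 and incubated 7 days at 37 °C. Resazurin (0.05% w/v) added for 4-24 h and fluorescence read at 590 nm. MIC is the lowest concentration giving complete growth inhibition versus untreated. Rifampicin served as control.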

| SMILES | MIC (Pseudomonas aeruginosa [1]) [µM] | MIC (Pseudomonas aeruginosa [2]) [µM] | MIC (Pseudomonas aeruginosa [3]) [µM] | MIC (Acinetobacter baumannii [4]) [µM] | MIC (Acinetobacter baumannii [5]) [µM] | MIC (Acinetobacter baumannii [6]) [µM] | MIC (Acinetobacter baumannii [7]) [µM] | MIC (Acinetobacter baumannii [8]) [µM] | MIC (Acinetobacter baumannii [9]) [µM] | MIC (Klebsiella pneumoniae [10]) [µM] | MIC (Klebsiella pneumoniae [11]) [µM] | MIC (Enterococcus faecium) [µM] | MIC (Klebsiella pneumoniae [12]) [µM] | MIC (Escherichia coli) [µM] | MIC (Staphylococcus aureus [13]) [µM] | MIC (Staphylococcus aureus [14]) [µM] | MIC (Staphylococcus aureus [15]) [µM] | selectivity ratio [16] | selectivity ratio [17] | selectivity ratio [18] | further results |
| --- | --- | --- | --- | --- | --- | --- | --- | --- | --- | --- | --- | --- | --- | --- | --- | --- | --- | --- | --- | --- | --- |
| Clc1ccc2c(c1)-c1ccccc1[I+]2 | 8.7 | 2.2 | 4.3 | 4.3 | 4.3 | 2.2 | 2.2 | 8.7 | 0.5 | 35 | 35 | 8.7 | 17 | 17 | 2.2 | 4.3 | 4.3 | 1.9 | 1.9 | 3.7 | selectivity ratio [19]: 7.5; selectivity ratio [20]: 7.5; selectivity ratio [21]: 1.9; selectivity ratio [22]: 30; selectivity ratio [23]: 1.9; selectivity ratio [24]: 0.47; selectivity ratio [25]: 0.47; selectivity ratio [26]: 0.47; selectivity ratio [27]: 0.93; selectivity ratio [28]: 0.93; selectivity ratio [29]: 1.9; selectivity ratio [30]: 3.7; selectivity ratio [31]: 3.7; MIC [32]: 0.54 µM |
| c1ccc2c(c1)[I+]c1c-2ccc2ccccc12 | 4.2 | 2.1 | 8.4 | 4.2 | 4.2 | 1.1 | 1.1 | 8.4 | 0.52 | 17 | 34 | 1.1 | 34 | 34 | 2.1 | 4.2 | 4.2 | 0.09 | 0.17 | 0.17 | selectivity ratio [19]: 0.69; selectivity ratio [20]: 0.69; selectivity ratio [21]: 0.09; selectivity ratio [22]: 1.4; selectivity ratio [23]: 0.09; selectivity ratio [24]: 0.04; selectivity ratio [25]: 0.02; selectivity ratio [26]: 0.02; selectivity ratio [27]: 0.09; selectivity ratio [28]: 0.04; selectivity ratio [29]: 0.69; selectivity ratio [30]: 0.17; selectivity ratio [31]: 0.17; MIC [32]: 0.52 µM |
